Columns and labels:
[1] = Partition coefficient (logP); assay type: physicochemical; settings: octanol/water
[2] = system: Canis familiaris; assay: Cardiovascular activity in presence of beta-adrenoceptor blockade in dogs as percent change in heart rate from base line (136 bpm) at 0.01 mg/kg; assay type: functional, Canis lupus familiaris
[3] = system: Canis familiaris; assay: Cardiovascular activity in presence of beta-adrenoceptor blockade in dogs as percent change in left ventricular myocardial contractility from base line (1869 mmHg/s) at 0.01 mg/kg dose given 15 min after nadolol; assay type: functional, Canis lupus familiaris, Heart left ventricle
[4] = system: Canis familiaris; assay: Cardiovascular activity in presence of beta-adrenoceptor blockade in dogs as percent change in forelimb vascular resistance from base line (5.23 mmHg/mL/min) at 0.01 mg/kg given 15 min after nadolol; assay type: functional, Canis lupus familiaris
[5] = system: Canis familiaris; assay: Hemodynamic activity in anesthetized dog as percent change in left ventricular myocardial activity from baseline (2271 mmHg/s) at 0.03 mg/kg administered intravenously; assay type: functional, Canis lupus familiaris, Heart left ventricle; settings: route intravenous
Procedure, shortened: (§1)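 Acutely instrumented anesthetized dogs (n = 6), 30-min control period. Compound in 0.9% saline, or dilute HCl diluted with saline, at 0.1 mL/kg iv over 1 min. At least four ascending half-log doses, 10 min apart, one compound per animal. Recorded: LV dP/dtmax, heart rate, aortic pressure and forelimb resistance. Values are maximum response from control average ± SEM.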

[6] = system: Canis familiaris; assay: Hemodynamic activity in anesthetized dog as percent change in blood pressure from baseline (123 mmHg) at 0.003 mg/kg administered intravenously; assay type: functional, Canis lupus familiaris; settings: route intravenous; procedure, shortened: as §1
[7] = system: Canis familiaris; assay: Hemodynamic activity in anesthetized dog as percent change in heart rate from baseline (152 bpm) at 0.001 mg/kg administered intravenously; assay type: functional, Canis lupus familiaris; settings: route intravenous; procedure, shortened: as §1
[8] = system: Canis familiaris; assay: Hemodynamic activity in anesthetized dog as percent change in heart rate from baseline (152 bpm) at 0.01 mg/kg administered intravenously; assay type: functional, Canis lupus familiaris; settings: route intravenous; procedure, shortened: as §1
[9] = system: Canis familiaris; assay: Hemodynamic activity in anesthetized dog as percent change in fore limb resistance from baseline (2.77 mmHg/mL/min) at 0.01 mg/kg administered intravenously; assay type: functional, Canis lupus familiaris; settings: route intravenous; procedure, shortened: as §1
[10] = system: Canis familiaris; assay: Hemodynamic activity in anesthetized dog as percent change in fore limb resistance from baseline (2.77 mmHg/mL/min) at 0.03 mg/kg administered intravenously; assay type: functional, Canis lupus familiaris; settings: route intravenous; procedure, shortened: as §1
[11] = system: Canis familiaris; assay: Hemodynamic activity in anesthetized dog as percent change in fore limb resistance from baseline (2.77 mmHg/mL/min) at 0.1 mg/kg administered intravenously; assay type: functional, Canis lupus familiaris; settings: route intravenous; procedure, shortened: as §1
[12] = system: Canis familiaris; assay: Percentage increase in left ventricular contractility in anesthetized dog; assay type: functional, Canis lupus familiaris, Heart left ventricle
[13] = system: Canis familiaris; assay: Weight of thrombus after 60 min of 1 ug/kg/min; assay type: functional, Canis lupus familiaris
Procedure, shortened: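 Pentobarbital-anesthetized (32 mg/kg iv), ventilated dogs, allowed 30 min to stabilize. Continuous infusion of compound (1.0, 3.0 or 10.0 μg/kg/min) or saline began 15 min before 50 μA current was applied to an intraluminal electrode in the circumflex coronary artery. After 60 min of stimulation the animals were euthanized and the thrombus dissected and weighed. One treatment per animal.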

[14] = system: Canis familiaris; assay: Cardiovascular activity in presence of beta-adrenoceptor blockade in dogs as percent change in blood pressure from base line (116/94 mmHg) at 0.01 mg/kg dose before nadolol administration; -9/-11

Work on `CC1CC(=O)NN=C1/C=C/c1ccc(-n2ccnc2)cc1.Cl` (centres undefined) yielded a logP [1] of 1.71, a Change [2] of 18% and a Change [3] of 25%. For the same molecule, the Change [4] was -13%, the Change [5] was 117% and the Change [6] was -5%. It also gave a Change [7] of 0.2%, a Change [8] of 12% and a Change [9] of -36%. The Change [10] was -49%, the Change [11] was -58% and the Increase [12] was 19%. The Thrombus weight [13] was 10.7 mg and the Change [14] was -9%.

— ChEMBL document CHEMBL1124387, “Cardiotonic agents. 9. Synthesis and biological evaluation of a series of (E)-4,5-dihydro-6-[2-[4-(1H-imidazol-1-yl)phenyl]ethenyl]-3 (2H)-pyridazinones: a novel class of compounds with positive inotropic, antithrombotic, and vasodilatory activities for the treatment of congestive heart failure” (J Med Chem, 1989)
